In ChEMBL document CHEMBL4028906, “Allosteric Inhibitors of SHP2 with Therapeutic Potential for Cancer Treatment” (J Med Chem, 2017):
The source made the active and inactive calls. The rule behind the calls is not given here.

Target: Tyrosine-protein phosphatase non-receptor type 11 (Homo sapiens, UniProt Q06124)
Assay: Allosteric inhibition of SHP2 PTP domain (unknown origin) expressed in Escherichia coli BL21(DE3) using DIFMUP as substrate preincubated for 20 mins followed by substrate addition measured after 20 mins by phosphatase assay
Summary of the method: (§1)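 His-tagged SHP2 constructs expressed in E. coli BL21(DE3) (0.5 mM IPTG, 5 h, 30 °C) and Ni-column purified. 1.5 nM enzyme preincubated 20 min at room temperature with compound in 0.1 M sodium acetate pH 5.0. DIFMUP then added, 20 min further, fluorescence at 358/455 nm. Eight 3-fold dilutions, duplicate wells, IC50 from at least three independent experiments.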

IC50 [µM]	Compound
> 100	CC1(C)CC(Nc2nc(-c3ccccc3)cs2)CC(C)(C)N1

Target: T1, Tyrosine-protein phosphatase non-receptor type 11 (Homo sapiens) (UniProt Q06124)
T1 sequence (whole entry): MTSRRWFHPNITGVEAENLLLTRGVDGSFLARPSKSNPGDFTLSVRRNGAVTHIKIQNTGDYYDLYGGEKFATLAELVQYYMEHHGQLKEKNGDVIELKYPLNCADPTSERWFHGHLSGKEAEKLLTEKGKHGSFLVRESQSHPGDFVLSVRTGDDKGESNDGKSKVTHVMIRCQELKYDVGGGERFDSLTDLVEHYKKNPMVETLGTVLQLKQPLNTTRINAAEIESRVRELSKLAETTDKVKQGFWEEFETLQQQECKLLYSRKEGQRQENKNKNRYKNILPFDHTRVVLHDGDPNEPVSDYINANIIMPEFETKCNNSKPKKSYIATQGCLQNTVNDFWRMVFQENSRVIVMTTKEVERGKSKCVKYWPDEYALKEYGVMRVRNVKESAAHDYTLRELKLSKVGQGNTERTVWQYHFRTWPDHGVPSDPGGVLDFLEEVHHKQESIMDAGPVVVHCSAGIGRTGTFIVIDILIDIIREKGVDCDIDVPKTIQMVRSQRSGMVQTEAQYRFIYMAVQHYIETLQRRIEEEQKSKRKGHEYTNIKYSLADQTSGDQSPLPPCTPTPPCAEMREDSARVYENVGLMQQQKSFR
Assay: Allosteric inhibition of SHP2 in human NCI-H661 cells assessed as downregulation of phosphorylated ERK1/2 levels at 20 uM after 2 hrs by Western blot analysis
Type: cell-based
Summary of the method: (§2)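 NCI-H661 cells in 6-well plates exposed to inhibitor 2 h at 37 °C. RIPA lysates separated by SDS-PAGE, transferred to PVDF, milk-blocked, probed overnight at 4 °C for pERK1/2, ERK1/2, pAKT and AKT. Repeated at least three times.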

inhibition	Compound
inactive	CC1(N)CCN(c2nc(-c3cc4ccccc4s3)cs2)CC1

Target: T1, Tyrosine-protein phosphatase non-receptor type 11 (Homo sapiens)
Assay: Allosteric inhibition of SHP2 in human NCI-H661 cells assessed as downregulation of phosphorylated AKT levels at 20 uM after 2 hrs by Western blot analysis
Type: cell-based
Summary of the method: as §2

inhibition	Compound
inactive	CC1(N)CCN(c2nc(-c3cc4ccccc4s3)cs2)CC1

Target: T1, Tyrosine-protein phosphatase non-receptor type 11 (Homo sapiens)
Assay: Allosteric inhibition of SHP2 in human SF268 cells stably expressing Yap-Luc reporter assessed as reduction in YAP transcriptional activity at 3 to 12 uM after 12 hrs by Yap-luciferase reporter gene assay
Type: cell-based
Summary of the method: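 SF268 cells stably carrying a Yap-Luc reporter, in RPMI-1640 on 96-well plates, given inhibitor at 3, 6 and 12 μM on day 1. After 12 h, lysates read for Renilla luciferase, normalized to CellTiter-Glo signal; mean±s.d., n=3.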

inhibition	Compound
inactive	CC1(N)CCN(c2nc(-c3cc4ccccc4s3)cs2)CC1

Test system: not listed separately
Assay: Allosteric inhibition of SHP2 E76A mutant (unknown origin) expressed in Escherichia coli BL21(DE3) using DIFMUP as substrate preincubated for 20 mins followed by substrate addition measured after 20 mins by phosphatase assay
Set-up: species or system Homo sapiens
Summary of the method: as §1

IC50 [µM]	Compound
1.08	COC(=O)c1ccc2cc(-c3csc(N4CCC(C)(N)CC4)n3)ccc2c1
2.46	COc1ccc2cc(-c3csc(N4CCC(C)(N)CC4)n3)ccc2c1
0.73	c1ccc2cc(-c3csc(NC4CCNCC4)n3)ccc2c1
1.76	CC1(N)CCN(c2nc(-c3cccc(-c4ccc(C#N)cc4)c3)cs2)CC1
> 100	CC1(N)CCN(c2nc(-c3cc4ccccc4s3)cs2)CC1
20.3	CC1(N)CCN(c2nc(-c3ccc(-c4ccc(O)cc4)cc3)cs2)CC1
1.27	CC1(N)CCN(c2nc(-c3ccc4cc(F)ccc4c3)cs2)CC1
2.81	CN1CCC(Nc2nc(-c3ccc4ccccc4c3)cs2)CC1
3.62	CC1(N)CCN(c2nc(-c3cccc(-c4ccccc4)c3)cs2)CC1
1.48	CC1(N)CCN(c2nc(-c3ccc4ccccc4c3)cs2)CC1
14.2	CC1(N)CCN(c2nc(-c3ccc(-c4ccc(F)cc4)cc3)cs2)CC1
2.68	CC1(N)CCN(c2nc(-c3ccc4cc(Cl)ccc4c3)cs2)CC1
5.32	CC1(C)CC(Nc2nc(-c3ccc(-c4ccccc4)cc3)cs2)CC(C)(C)N1
19.1	CC1(C)CC(Nc2nc(-c3ccccc3)cs2)CC(C)(C)N1
3.27	CC1(C)CC(Nc2nc(-c3cccc(-c4ccccc4)c3)cs2)CC(C)(C)N1
2.55	CC1(C)CC(Nc2nc(-c3ccc4ccccc4c3)cs2)CC(C)(C)N1
51.7	CC1(N)CCN(c2nc(-c3ccc4cc(C(=O)O)ccc4c3)cs2)CC1
12.3	CC1CN(c2nc(-c3ccc4ccccc4c3)cs2)CC(C)N1 (stereo unspecified)
> 100	CC1(N)CCN(c2nc(-c3ccc4cc(CO)ccc4c3)cs2)CC1
52.3	CC1(N)CCN(c2nc(-c3cnc4ccccc4c3)cs2)CC1
46.5	CC1(N)CCN(c2nc(-c3cccc4c3oc3ccccc34)cs2)CC1
0.12	CC1(N)CCN(c2cnc(-c3cccc(Cl)c3Cl)c(N)n2)CC1
1.37	CC1(N)CCN(c2nc(-c3ccc4cc(C#N)ccc4c3)cs2)CC1
3.28	COC(=O)c1ccc(-c2cccc(-c3csc(N4CCC(C)(N)CC4)n3)c2)cc1
1.65	c1ccc2cc(-c3csc(NC4CCNC4)n3)ccc2c1 (stereo unspecified)
1.49	c1ccc2cc(-c3csc(NCC4CCCNC4)n3)ccc2c1 (stereo unspecified)
52.8	NCC1CCCN(c2nc(-c3ccc4ccccc4c3)cs2)C1 (stereo unspecified)
